Assay results as given in ChEMBL document CHEMBL3525913, “Metabolism-dependent inhibition of CYP3A4 by lapatinib: evidence for formation of a metabolic intermediate complex with a nitroso/oxime metabolite formed via a nitrone intermediate” (Drug Metab Dispos, 2013).

Columns and labels:
[1] = test system: Liver microsome; assay: Drug level in human liver microsomes treated with lapatinib at 50 uM by LC/MS/MS analysis; type: ADME
Procedure, shortened: (§1)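 Lapatinib 50 μM (added in DMSO) incubated 30 min at 37°C in 100 mM potassium phosphate pH 7.4 with HLM 1 mg/mL or recombinant CYP3A4+b5 / CYP3A5+b5 100 pmol/mL. Reaction started with NADPH 1 mM. Protein re-isolated by ultracentrifugation (100,000 x g, 4°C, 60 min), washed (KCl/EDTA), resuspended in phosphate buffer, ±2 mM ferricyanide 10 min 37°C, quenched with acetonitrile, then high-resolution LC/MS profiling.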

[2] = molecular target: Cytochrome P450 3A4 (Homo sapiens, UniProt P08684); assay: Activity of recombinant CYP3A4 (unknown origin) assessed as compound formation treated with lapatinib at 50 uM by LC/MS/MS analysis; type: ADME; details: recombinant enzyme; procedure, shortened: as §1
Sequence of Cytochrome P450 3A4 (P08684 whole entry): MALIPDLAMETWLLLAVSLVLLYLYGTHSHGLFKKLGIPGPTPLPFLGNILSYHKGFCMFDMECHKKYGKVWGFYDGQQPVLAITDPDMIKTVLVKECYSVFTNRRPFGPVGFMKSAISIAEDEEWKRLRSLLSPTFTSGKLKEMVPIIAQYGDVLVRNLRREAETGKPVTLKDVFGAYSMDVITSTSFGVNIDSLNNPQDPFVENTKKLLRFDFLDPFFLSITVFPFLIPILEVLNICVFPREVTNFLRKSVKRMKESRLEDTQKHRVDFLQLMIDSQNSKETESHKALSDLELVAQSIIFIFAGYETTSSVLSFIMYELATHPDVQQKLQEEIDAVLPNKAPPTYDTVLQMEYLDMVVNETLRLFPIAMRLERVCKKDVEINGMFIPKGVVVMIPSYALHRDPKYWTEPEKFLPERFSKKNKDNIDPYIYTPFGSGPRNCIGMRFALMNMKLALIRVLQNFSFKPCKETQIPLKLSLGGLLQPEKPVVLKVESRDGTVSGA

[3] = Retention time of the compound by LC/MS/MS analysis relative to lapatinib; type: physicochemical
Procedure, shortened: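 Phenyl UPLC column (1.7 μm, 2.1 x 100 mm), 0.1% formic acid in water/acetonitrile, 0.4 mL/min. Gradient: 10% organic for 1 min, to 90% over 13 min, held 0.5 min. Detection by accurate-mass MS. Retention times expressed relative to lapatinib.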

[4] = molecular target: Cytochrome P450 3A5 (Homo sapiens, UniProt P20815); assay: Activity of recombinant CYP3A5 (unknown origin) assessed as compound formation treated with lapatinib at 50 uM by LC/MS/MS analysis; type: ADME; details: recombinant enzyme; procedure, shortened: as §1
Sequence of Cytochrome P450 3A5 (P20815 whole entry): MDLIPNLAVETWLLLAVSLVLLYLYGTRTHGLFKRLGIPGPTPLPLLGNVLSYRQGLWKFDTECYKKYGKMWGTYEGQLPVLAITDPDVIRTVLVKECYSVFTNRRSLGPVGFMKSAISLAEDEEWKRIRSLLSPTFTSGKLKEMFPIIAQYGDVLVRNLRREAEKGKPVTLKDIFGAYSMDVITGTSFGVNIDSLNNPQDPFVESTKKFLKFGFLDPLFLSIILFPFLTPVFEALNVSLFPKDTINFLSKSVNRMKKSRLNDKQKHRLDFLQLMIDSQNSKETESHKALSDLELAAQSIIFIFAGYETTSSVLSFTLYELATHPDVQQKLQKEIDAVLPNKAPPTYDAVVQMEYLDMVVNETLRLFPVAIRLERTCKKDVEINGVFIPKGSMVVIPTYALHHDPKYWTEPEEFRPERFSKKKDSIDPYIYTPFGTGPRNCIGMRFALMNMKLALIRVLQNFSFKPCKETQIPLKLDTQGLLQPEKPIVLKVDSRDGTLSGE

| Drug metabolism [1] | Drug metabolism [2] | Ratio [3] | Drug metabolism [4] | SMILES |
| --- | --- | --- | --- | --- |
| metabolite_detected | metabolite_detected | 1.11 | metabolite_detected | CS(=O)(=O)CC/[N+]([O-])=C/c1ccc(-c2ccc3ncnc(Nc4ccc(OCc5cccc(F)c5)c(Cl)c4)c3c2)o1 |
| metabolite_detected | metabolite_detected | 1.21 | metabolite_detected | O=Cc1ccc(-c2ccc3ncnc(Nc4ccc(OCc5cccc(F)c5)c(Cl)c4)c3c2)o1 |
